Hits are enriched below; roughly 0.7% of the tested compounds scored in any of these assays.
procasp7 counter: activates human procaspase-7, counter-screen for procaspase-3 activators; P55210; recombinant procaspase-7, Ac-DEVD-pNA absorbance 405 nm; D23A/D198A/D206A triple mutant, cannot self-cleave; scale: DMSO 0, 5 µM enzyme 100; activation, % at 8.5 µM; actives 0.093% (n = 330,000); AID 463210;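 active = percent activation above the screen-wide mean plus 3 SD, cut at about 25% in these data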
Target sequence (P55210 whole entry D23A/D198A/D206A): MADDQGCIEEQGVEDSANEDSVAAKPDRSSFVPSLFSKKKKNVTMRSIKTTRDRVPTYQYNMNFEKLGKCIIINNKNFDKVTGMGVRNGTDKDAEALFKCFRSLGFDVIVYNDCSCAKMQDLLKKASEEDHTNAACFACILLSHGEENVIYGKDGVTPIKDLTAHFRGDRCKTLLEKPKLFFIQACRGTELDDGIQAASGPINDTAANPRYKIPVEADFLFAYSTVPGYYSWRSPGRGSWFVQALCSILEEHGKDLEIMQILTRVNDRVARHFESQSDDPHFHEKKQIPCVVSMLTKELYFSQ
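Assay system: Uncleavable procaspase-7 mutant enzyme | Input: 2 µM procaspase-7 mutant as dispensed | Timing: 1 h compound preincubation, 2 h substrate cleavage, 25 °C | Repeats: One well per compound | Control set: DMSO wells as 0%, DMSO with 5 µM added PC-7 as 100% | Technique: Epi-absorbance of released pNA at 405 nm, two timepoints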
FXN GAA850 act: frataxin GAA850 promoter activation; activation, % at 6 µM; actives 0.56% (n = 360,000); HEK293 lucGAA850 FXN promoter luciferase reporter, 24 h; percent of 10 µM SAHA response;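 active = activation above the average of all compounds screened plus 3 SD, cutoff fixed separately per campaign, cut at about 7.5% in these data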;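 also: 0% = DMSO wells and 100% = 10 µM SAHA wells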
proCasp3 act: activators of human procaspase-3; AID 463141; actives 0.11% (n = 330,000); recombinant procaspase-3 D3A, Ac-DEVD-pNA absorbance 405 nm; activation, % at 8.5 µM; P42574;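 active = activation above the mean of all tested compounds plus 3 SD, cut at about 21% in these data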;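 also: 0% = DMSO alone and 100% = DMSO wells spiked with extra 5 µM PC-3 D3A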
Target sequence (P42574 whole entry D9A/D28A/D175A): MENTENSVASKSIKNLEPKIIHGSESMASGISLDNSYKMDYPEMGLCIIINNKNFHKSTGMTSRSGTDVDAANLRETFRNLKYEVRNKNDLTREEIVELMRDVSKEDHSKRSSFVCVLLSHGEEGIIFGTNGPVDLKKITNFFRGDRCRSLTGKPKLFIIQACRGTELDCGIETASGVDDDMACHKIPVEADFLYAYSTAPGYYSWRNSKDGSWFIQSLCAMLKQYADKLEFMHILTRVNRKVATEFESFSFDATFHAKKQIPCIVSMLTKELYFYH
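material = Procaspase-3 D3A mutant | probe or stimulus = Ac-DEVD-pNA | compound = single dose, 8.5 µM nominal compound, 0.8% DMSO | timing = 1 h preincubation, 2 h reaction | measured by = 405 nm absorbance of p-nitroaniline, reads at 0 and 120 min | benchmarks = DMSO-only low control, 5 µM PC-3 D3A high control | repeats = singlicate, each compound tested once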
GAA30 counter: GAA30 FXN promoter activation counter-screen; HEK293 lucGAA30 FXN promoter luciferase, 24 h; DMSO = 0%, 5 µM ipriflavone = 100%; actives 66% (n = 1,900); shares compounds with FXN GAA850 act; activation, % at 6 µM;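 active = mean activation above the mean of solvent-only control wells plus 3 SD, cut at about 22% in these data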;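 also: counterscreen of GAA850 promoter hits where activity marks nonselective or luminescence artifacts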
FXN GAA850 conf: GAA850 FXN promoter activation confirmation; activation, % at 6 µM; HEK293 lucGAA850 FXN promoter luciferase reporter, 24 h; 100% = activation by SAHA; shares compounds with FXN GAA850 act; actives 86% (n = 1,900);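 active = mean activation above a set limit taken from the primary screen, cut at about 8% in these data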;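 also: 0% = DMSO wells and 100% = 10 µM SAHA wells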
* = called active by the depositor; / = not tested or not shown.

SMILES	procasp7 counter	FXN GAA850 act	proCasp3 act	GAA30 counter	FXN GAA850 conf
O=C(NCCN1CCOCC1)c1cc(-c2ccc(F)cc2)on1	-2	6	2	/	/
COc1ccc(CCN(C)c2ccc(S(=O)(=O)N3CCCC3)cc2[N+](=O)[O-])cc1OC	-3	9.9*	1	9	11*
CCOC(=O)c1sc(NC(=O)C2CC(=O)N(c3ccc4c(c3)OCCO4)C2)nc1C (stereo unspecified)	2	-1	0	/	/
CCN(C[C@H]1N[C@@](Cc2ccccc2)(C(=O)OC)[C@H]2C(=O)N(C)C(=O)[C@@H]12)C(=O)Nc1ccccc1	-1	-2	1	/	/
O=C(O)c1ccc(N/N=C/c2ccc(-c3cc(Cl)ccc3Cl)o2)cc1	-36	4	-13	/	/
Cc1cccc(C2=NN(c3ccccc3)[C@H](CO)[C@H]2c2ccc(Cl)cc2)c1	9	-1	19	/	/
O=C(Nc1cc([N+](=O)[O-])ccc1N1CCCC1)c1cccs1	-5	-2	7	/	/
CCOC(=O)c1sc(N/N=C/c2cccc(C)c2)nc1C	-11	2	-19	/	/
COc1ccc(S(=O)(=O)N2CCN(C(=O)NCc3ccc(OC)c(OC)c3)CC2)cc1	4	1	-2	/	/
O[C@H]1C[C@H](c2ccccc2)N(Cc2cccs2)C[C@@H]1n1cc(-c2ccc(F)cc2)nn1	/	-2	/	/	/
Cc1cccnc1Nc1nc(-c2ccc(O)c(O)c2)cs1	-27	14*	-17	107*	50*
CC1(C(=O)NS(=O)(=O)c2cccc(OC(F)F)c2)CCN1C(=O)CC(c1ccccc1)c1ccccc1 (stereo unspecified)	/	3	/	/	/
Nc1ncnc2c1ncn2[C@@H]1O[C@H](CO)[C@@H](O)[C@@H]1O	0	-2	-4	/	/
C[C@]12c3[nH]c4cc(-c5ccco5)ccc4c3CCN1C(=O)[C@@H](CC(=O)NCc1cccc(C(F)(F)F)c1)C[C@@H]2C(=O)N1CCCCC1	-2	0	1	/	/
O=C(/C=C/c1ccccc1)c1c[nH]c2ccccc12	11	12*	5	142*	52*
O=C(NCc1ccc2c(c1)OCO2)c1nc(S(=O)(=O)Cc2ccccc2F)ncc1Cl	-11	21*	1	41*	65*
O=C(/C=C/c1ccc(OC2CSC2)cc1)c1ccccc1	-1	0	6	/	/
O=S(=O)(/N=C(/Nc1cccc2ccccc12)c1ccccc1)c1ccc(Br)cc1	10	0	-1	/	/
Clc1ccc(-c2csc(Nc3ccccc3)[n+]2Cc2ccco2)c(Cl)c1	/	7.9*	/	83*	37*
CCOc1ccc(C(=O)Nc2nnc(C3=COCCO3)o2)cc1	2	1	3	/	/
COC(=O)N1[C@H](C)C=C[C@]1(Cc1ccccc1)C(=O)NCCCNc1ncc(C(F)(F)F)cc1Cl	-10	7.8*	-1	23*	11*
CCOc1ccc(/C=N/Nc2ccccn2)cc1OC	3	6	8	/	/
O=C(Cn1c(=O)n(Cc2ccco2)c(=O)c2ccccc21)Nc1cccc(Cl)c1	7	4	3	/	/
COc1ccc2c(C)c(CC(=O)N3CCN(C(=O)C4COc5ccccc5O4)CC3)c(=O)oc2c1 (stereo unspecified)	0	2	2	/	/
N#CC1=C(N)S[C@H](C(=O)C23CC4CC(CC(C4)C2)C3)[C@H]1c1ccncc1	-3	8.5*	-3	4	12*
SMILES	procasp7 counter	FXN GAA850 act	proCasp3 act	GAA30 counter	FXN GAA850 conf
CC1=NN(c2ccccc2)C(=O)/C1=C/C=C/c1ccc(N(C)C)cc1	/	-1	/	/	/
CNC(=O)c1c(NC(=O)c2cc(-c3cc(C)c(C)cc3O)n[nH]2)sc2c1CCCC2	5	/	5	/	/
O=C1[C@H]2[C@@H](c3ccc(F)cc3)N3C(=O)N(c4cccc(F)c4)C(=O)[C@@]3(Cc3ccc(Cl)cc3)[C@H]2C(=O)N1C1CCCCC1	-5	12*	0	20	11*
COc1ccc(C(=O)N2CCOC2CNC(=O)C(=O)NCCc2ccc(OC)c(OC)c2)cc1 (stereo unspecified)	1	1	7	/	/
Cc1ccc(N(CC(=O)NCc2ccco2)C(=O)CCC(=O)Nc2nccs2)cc1C	2	-1	-2	/	/
Oc1ccc(/C=N/N2CCCCC2)cc1O	4	12*	-9	55*	28*
CCn1nc(C(=O)OCC(=O)N2CC(=O)Nc3ccccc32)c2ccccc2c1=O	4	1	2	/	/
COc1nc(OCC#N)nc(N2CCCCC2)n1	0	2	6	/	/
COc1ccc(-c2noc(-c3cccc(Cl)c3)n2)cc1OC	8	2	4	/	/
Cc1ccc(C(=O)NCc2ccc3c(c2)OCO3)cc1C	3	8.7*	3	57*	22*
COc1ccc2sc(-c3ccc(SC)cc3)c(C#CC(C)(C)O)c2c1	-5	7.8*	-1	37*	26*
C/C(=N/NC(=O)c1ccc(C)s1)c1cccc(NC(=O)c2ccoc2C)c1	-4	0	3	/	/
COc1cc2c(cc1OC)-c1cc(N3CCc4ccccc43)nc(=O)n1CC2	-3	2	-5	/	/
N#Cc1ccccc1OCC(=O)OCC(=O)NC1CCCC1	11	2	-1	/	/
COc1ccccc1NC(=O)c1ccc(NS(=O)(=O)c2cccc3cccnc23)cc1	0	8.6*	3	16	9.8*
O=C(OC1CCOC1=O)c1cc(-c2ccccc2)nc2ccccc12 (stereo unspecified)	0	0	4	/	/
CC(=O)Nc1sc2c(c1-c1nc3ccccc3s1)CN(C(C)C)CC2	-15	23*	-15	/	/
CC(C)=CCc1c(O)cc2c(=O)c3ccc(O)cc3oc2c1O	5	2	0	/	/
CC(C)(C)c1csc(N/N=C/c2cccnc2)n1	1	7.9*	-5	91*	37*
CC(=O)Nc1cccc(-c2ccnc3c2CC(C(=O)Nc2cccc(N(C)C)c2)O3)c1 (stereo unspecified)	/	-5	/	/	/
O=c1c(Cc2ccc(F)cc2)c(O)ccn1CCc1ccccn1	-1	2	-1	/	/
CSc1nc(N2CCOCC2)nc2ccc(C)cc12	-5	1	-3	/	/
C[C@H](CO)N1C[C@H](C)[C@H](CN(C)S(=O)(=O)c2cccs2)Oc2ccc(NC(=O)Nc3ccc4c(c3)OCO4)cc2CC1=O	3	10*	-1	21	11*
CC1=C(C(=O)N2CCOCC2)CC(CC(=O)NCCN2CCOCC2)C(=O)N1Cc1ccc(F)cc1 (stereo unspecified)	/	0	/	/	/
O=C(N/N=C/c1ccccn1)c1ccccc1	-1	4	5	/	/
CC(C)(C)c1ccc(OCc2ccc(C(=O)N3CCOCC3)o2)cc1	-3	8.4*	-4	52*	24*
CN1CCN(S(=O)(=O)c2cccc(C(=O)NCc3ccc(Cl)cc3)c2)CC1	9	0	-2	/	/
CCCC1(CCC)NC(=O)N(CC(=O)Nc2ccc(Cl)c(S(=O)(=O)N3CCOCC3)c2)C1=O	0	0	3	/	/
